Seven compounds from ChEMBL document CHEMBL1177882, “Novel bisstyryl derivatives of bakuchiol: targeting oral cavity pathogens” (2010) can be followed below.

For test [1], the system named is Streptococcus sanguinis. The test is described as follows: Antibacterial activity against Streptococcus sanguinis ATCC 10556 after 48 hrs by broth microdilution method. Type of test: functional. The settings on record: ATCC 10556, 48 h.
The test system of the next test is Fusobacterium nucleatum. In words: Antibacterial activity against Fusobacterium nucleatum ATCC 10953 after 48 hrs by broth microdilution method. Type of test: functional. The settings on record: ATCC 10953, 48 h. A digest of the protocol: (§1)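 Broth microdilution MIC for obligate anaerobes, run in their growth media (Wilkins–Chalgren for F. nucleatum and P. intermedia; supplemented Todd Hewitt broth for P. gingivalis). Inoculum suspended in Brucella broth, final 5 × 10^6 cfu/ml. Twofold dilutions, final 0.12–128 µg/ml. Incubated anaerobically (90% N2/5% H2/5% CO2) at 37 °C for 48 h; MIC is the lowest concentration without turbidity.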

Test [2] has as its system Streptococcus mutans. In words: Antibacterial activity against Streptococcus mutans ATCC 25175 after 48 hrs by broth microdilution method. Type of test: functional. As to conditions: ATCC 25175, 48 h. In general terms: Dilution methods test growth across graded concentrations, often in twofold steps.
Test [3] concerns Streptococcus sanguinis. The test is described as follows: Antibacterial activity against Streptococcus sanguinis ATCC 10556 after 24 hrs by broth microdilution method. As to conditions: ATCC 10556, 24 h.
The test system of another test is Porphyromonas gingivalis. The test is described as follows: Antibacterial activity against Porphyromonas gingivalis ATCC 33277 after 48 hrs by broth microdilution method. Type of test: functional. The settings on record: ATCC 33277, 48 h. A digest of the protocol:
as §1

Test [4] concerns Actinomyces viscosus. The test is described as follows: Antibacterial activity against Actinomyces viscosus ATCC 15987 after 48 hrs by broth microdilution method. Type of test: functional. The settings on record: ATCC 15987, 48 h.
The subject of test [5] is Streptococcus mutans. The test is described as follows: Antibacterial activity against Streptococcus mutans ATCC 25175 after 24 hrs by broth microdilution method. As to conditions: ATCC 25175, 24 h.
For a further test, the system named is Prevotella intermedia. The test is described as follows: Antibacterial activity against Prevotella intermedia ATCC 25611 after 48 hrs by broth microdilution method. Type of test: functional. The settings on record: ATCC 25611, 48 h. A digest of the protocol: as §1
Test [6] deals with Actinomyces viscosus. The test is described as follows: Antibacterial activity against Actinomyces viscosus ATCC 15987 after 24 hrs by broth microdilution method. As to conditions: ATCC 15987, 24 h.
Test [7] concerns Streptococcus mutans. The test is described as follows: Antibacterial activity against Streptococcus mutans ATCC 25175 assessed as inhibition of biofilm formation after 18 hrs. Type of test: functional. A digest of the protocol: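 Single-species S. mutans biofilm grown in flat-bottom polystyrene wells, BHI with 2% sucrose, 6 × 10^7 cfu/ml final, compound twofold 0.12–128 µg/ml, 18 h at 37 °C in 5% CO2. Wells rinsed with PBS pH 7.2, methanol-fixed, stained with 0.1% crystal violet, eluted in 95% ethanol, A595 read. % inhibition relative to untreated control; MBIC50 is the lowest concentration giving ≥50% inhibition.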

The test system of test [8] is Streptococcus mutans. In words: Antibacterial activity against Streptococcus mutans ATCC 25175 assessed as increase of cell membrane permeability at 2 time MIC after 60 mins propidium iodide staining by flow cytometry. Type of test: functional, organism-based. A digest of the protocol: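 Overnight BHI culture of S. mutans washed into 50 mmol/l sodium phosphate pH 7.1 (~1 × 10^9 cfu/ml), diluted 1:20 into buffer with compound at 2 × MIC. Incubated 60 min at room temperature; aliquots diluted in buffer and stained with propidium iodide at 10 µg/ml final on ice. The percentage of PI-stained cells was measured by flow cytometry.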
A general note: A flow cytometer gives signals particle by particle.

For test [9], the system named is Streptococcus mutans. The test is described as follows: Antibacterial activity against Streptococcus mutans ATCC 25175 assessed as 280 nm absorbing material release at 2 time MIC after 60 mins by spectrophotometric analysis. Format: functional, organism-based. A digest of the protocol: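 S. mutans prepared in 50 mmol/l phosphate pH 7.1 (~1 × 10^9 cfu/ml) was exposed to compound at 2 × MIC for 60 min at 37 °C. Supernatant taken after centrifugation (10,000 g, 10 min) and read at A280. Release is expressed as % of a total-release control made by lysozyme treatment (100 µg/ml, 60 min, 37 °C) plus sonication.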

For test [10], the system named is Streptococcus mutans. In words: Antibacterial activity against Streptococcus mutans ATCC 25175 assessed as decrease in cell viability at 2 time MIC after 60 mins by serial dilution method relative to control. Type of test: functional. A digest of the protocol:
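S. mutans suspension from an 18 h culture (~1 × 10^9 cfu/ml) diluted 1:20 into phosphate buffer containing compound at 2 × MIC. Incubated 60 min at 37 °C, then serially diluted in saline and plated on BHI agar. Colonies counted after 48 h at 37 °C in 5% CO2; viability given as CFU/ml relative to untreated cells.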

In brackets after ≈: the same amount, converted by molar mass. Activity calls are given as the source filed them.

As for `C=C[C@@](C)(/C=C/c1ccc(O)c(N)c1)CCC=C(C)C`, the MBC was 32 µg/mL (≈ 118 µM) in the test on Streptococcus sanguinis [1]; 64 µg/mL (≈ 236 µM) in the test on Fusobacterium nucleatum; 32 µg/mL (≈ 118 µM) in the test on Streptococcus mutans [2]; 4 µg/mL (≈ 14.7 µM) in the test on Porphyromonas gingivalis; 32 µg/mL (≈ 118 µM) in the test with Actinomyces viscosus [4]; 32 µg/mL (≈ 118 µM) against Prevotella intermedia. For the same compound, the MIC in the test on Fusobacterium nucleatum was determined as 32 µg/mL (≈ 118 µM); with Streptococcus sanguinis [3], 16 µg/mL (≈ 59 µM); in the test on Porphyromonas gingivalis, 2 µg/mL (≈ 7.37 µM); against Streptococcus mutans [5] it was 16 µg/mL (≈ 59 µM); against Prevotella intermedia, 16 µg/mL (≈ 59 µM); against Actinomyces viscosus [6], 16 µg/mL (≈ 59 µM).
Take `CC[C@](C)(CCCC(C)C)CCc1ccc(O)cc1`: the MBC in the test with Streptococcus sanguinis [1] was 2 µg/mL (≈ 7.62 µM); against Fusobacterium nucleatum it was over 128 µg/mL; against Streptococcus mutans [2] it was 4 µg/mL (≈ 15.2 µM); against Porphyromonas gingivalis, 2 µg/mL (≈ 7.62 µM); in the test on Actinomyces viscosus [4] it was 4 µg/mL (≈ 15.2 µM); in the test on Prevotella intermedia, 4 µg/mL (≈ 15.2 µM). For the same compound, the MIC is over 128 µg/mL in the test with Fusobacterium nucleatum; 1 µg/mL (≈ 3.81 µM) with Streptococcus sanguinis [3]; 1 µg/mL (≈ 3.81 µM) with Porphyromonas gingivalis; 2 µg/mL (≈ 7.62 µM) in the test on Streptococcus mutans [5]; 2 µg/mL (≈ 7.62 µM) against Prevotella intermedia; 2 µg/mL (≈ 7.62 µM) against Actinomyces viscosus [6]. Moreover, in the test on Streptococcus mutans [7], the MBIC50 came to 4 µg/mL.
Consider `C=C[C@@](C)(/C=C/c1ccc(OC)cc1)CCC=C(C)C`, for which the MBC with Streptococcus sanguinis [1] was over 128 µg/mL; with Fusobacterium nucleatum, over 128 µg/mL; with Streptococcus mutans [2], over 128 µg/mL; against Porphyromonas gingivalis, 32 µg/mL (≈ 118 µM); against Actinomyces viscosus [4] it was over 128 µg/mL; with Prevotella intermedia it was over 128 µg/mL. The MIC against Fusobacterium nucleatum is over 128 µg/mL; against Streptococcus sanguinis [3] it was over 128 µg/mL; against Porphyromonas gingivalis it was 32 µg/mL (≈ 118 µM); in the test with Streptococcus mutans [5], over 128 µg/mL; against Prevotella intermedia, over 128 µg/mL; in the test on Actinomyces viscosus [6] it was over 128 µg/mL. Besides, the outcome with Streptococcus mutans [8] and in the test with Streptococcus mutans [9] was Active. Further, in the test on Streptococcus mutans [10], the result was inactive.
For the compound `C=C[C@@](C)(/C=C/c1ccc(OC(C)=O)cc1)CCC=C(C)C` [ACETYLBAKUCHIOL], the MBC against Streptococcus sanguinis [1] is 16 µg/mL (≈ 53.6 µM); against Fusobacterium nucleatum, over 128 µg/mL; in the test on Streptococcus mutans [2], over 128 µg/mL; in the test on Porphyromonas gingivalis, 8 µg/mL (≈ 26.8 µM); in the test on Actinomyces viscosus [4] it was 64 µg/mL (≈ 214 µM); against Prevotella intermedia it was 64 µg/mL (≈ 214 µM). Also, the MIC was over 128 µg/mL in the test on Fusobacterium nucleatum; 16 µg/mL (≈ 53.6 µM) with Streptococcus sanguinis [3]; 8 µg/mL (≈ 26.8 µM) in the test with Porphyromonas gingivalis; 128 µg/mL (≈ 429 µM) in the test with Streptococcus mutans [5]; 64 µg/mL (≈ 214 µM) against Prevotella intermedia; 32 µg/mL (≈ 107 µM) in the test on Actinomyces viscosus [6].
For `C=C[C@@](C)(/C=C/c1ccc(O)c([N+](=O)[O-])c1)CCC=C(C)C`, the MBC is over 128 µg/mL with Streptococcus sanguinis [1]; over 128 µg/mL in the test on Fusobacterium nucleatum; 128 µg/mL (≈ 425 µM) with Streptococcus mutans [2]; 32 µg/mL (≈ 106 µM) in the test with Porphyromonas gingivalis; over 128 µg/mL against Actinomyces viscosus [4]; 128 µg/mL (≈ 425 µM) in the test on Prevotella intermedia. The MIC in the test on Fusobacterium nucleatum is over 128 µg/mL; in the test on Streptococcus sanguinis [3], 128 µg/mL (≈ 425 µM); against Porphyromonas gingivalis it was 32 µg/mL (≈ 106 µM); in the test with Streptococcus mutans [5], 64 µg/mL (≈ 212 µM); against Prevotella intermedia, 64 µg/mL (≈ 212 µM); with Actinomyces viscosus [6], 128 µg/mL (≈ 425 µM).
On to `COc1ccc(/C=C/[C@@](C)(/C=C/c2ccc(O)cc2)CCC=C(C)C)cc1CO`, for which the MBC is 8 µg/mL (≈ 20.4 µM) with Streptococcus sanguinis [1]; over 128 µg/mL against Fusobacterium nucleatum; 4 µg/mL (≈ 10.2 µM) against Streptococcus mutans [2]; 4 µg/mL (≈ 10.2 µM) with Porphyromonas gingivalis; 8 µg/mL (≈ 20.4 µM) in the test on Actinomyces viscosus [4]; 4 µg/mL (≈ 10.2 µM) in the test on Prevotella intermedia. Also, the MIC against Fusobacterium nucleatum was over 128 µg/mL; in the test on Streptococcus sanguinis [3] it was 4 µg/mL (≈ 10.2 µM); with Porphyromonas gingivalis, 2 µg/mL (≈ 5.1 µM); against Streptococcus mutans [5] it was 4 µg/mL (≈ 10.2 µM); with Prevotella intermedia, 2 µg/mL (≈ 5.1 µM); with Actinomyces viscosus [6] it was 4 µg/mL (≈ 10.2 µM). Moreover, the MBIC50 with Streptococcus mutans [7] came to 8 µg/mL.
On to `C=C[C@@](C)(/C=C/c1ccc(O)cc1)CC/C=C(/C)C=O`, for which the MBC against Streptococcus sanguinis [1] is 64 µg/mL (≈ 237 µM); in the test with Fusobacterium nucleatum, 64 µg/mL (≈ 237 µM); against Streptococcus mutans [2], 128 µg/mL (≈ 473 µM); in the test on Porphyromonas gingivalis, 16 µg/mL (≈ 59.2 µM); with Actinomyces viscosus [4] it was 64 µg/mL (≈ 237 µM); in the test with Prevotella intermedia, 64 µg/mL (≈ 237 µM). For the same compound, the MIC came to 32 µg/mL (≈ 118 µM) in the test with Fusobacterium nucleatum; 32 µg/mL (≈ 118 µM) against Streptococcus sanguinis [3]; 16 µg/mL (≈ 59.2 µM) against Porphyromonas gingivalis; 64 µg/mL (≈ 237 µM) against Streptococcus mutans [5]; 32 µg/mL (≈ 118 µM) in the test on Prevotella intermedia; 32 µg/mL (≈ 118 µM) with Actinomyces viscosus [6].

The term MBC denotes the smallest concentration meeting the test's criterion for killing. High values mean less potent killing, low ones more potent killing. What is called MIC is the least concentration at which growth counts as inhibited. High values mean a need for much substance, low ones inhibition by little substance.
